Read-outs that look alike come from different tables or passages of the source.
Legend:
[1] = molecular target: T1, Poa1p (Saccharomyces cerevisiae, UniProt P38218); test: Inhibition of Appr1p phosphatase activity of Poa1p; format: biochemical
T1 sequence (P38218 1-177): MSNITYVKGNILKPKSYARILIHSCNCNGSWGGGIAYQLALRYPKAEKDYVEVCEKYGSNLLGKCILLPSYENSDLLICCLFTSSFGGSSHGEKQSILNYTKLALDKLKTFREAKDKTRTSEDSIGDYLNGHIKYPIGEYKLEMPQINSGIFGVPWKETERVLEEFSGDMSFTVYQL
In short: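 Candidate inhibitors were first surveyed at 10 mM under two conditions: 8 nM Poa1p with 26 nM Appr1p for 1 h, and 35 nM Poa1p with 5 μM Appr1p for 2 h. IC50 was then obtained by titrating inhibitor concentration with 35 nM Poa1p and 5 μM Appr1p for 2 h. Readout was radiolabeled Appr1p conversion, separated by TLC.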

[2] = tested on: Hal2p; test: Inhibition of Appr1p phosphatase activity of Hal2p; format: biochemical, Saccharomyces cerevisiae; conditions: Appr1p well below KM; data not shown
In short: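 Purified His6-Hal2p at 104 nM was mixed with 5 nM Appr1p and each potential inhibitor at 10 mM. Incubation lasted long enough to convert ~50% of substrate without inhibitor. Labeled product was resolved by PEI-cellulose TLC and quantified by phosphorimaging.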

[3] = tested on: yeast crude extracts; test: Appr1p processing activity of yeast crude extracts; format: biochemical, Saccharomyces cerevisiae; conditions: for extract amount by which Appr1p is 50% processed: 17 nM Ap*pr1p, 1 h, 30°C
In short: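 Yeast strains (BY4741 background: wild type, poa1, hal2, and the double deletion) were grown to A600 1.0, washed in cold water, stored at −70°C and lysed with glass beads. Extracts were assayed in 5-fold serial dilutions (starting 16, 29, 23 and 21 μg respectively) with 17 nM Ap*pr1p for 1 h at 30°C. Reactions were phenol:chloroform-treated and resolved on PEI-cellulose TLC.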

[4] = molecular target: T1, Poa1p; test: KI for ADP-ribose by the method of Dixon; format: biochemical
In short: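 Ap*pr1p hydrolysis by 43 nM Poa1p at four fixed Appr1p concentrations (1–25 μM) with ADP-ribose 0–300 μM. Initial-rate inverses plotted against [ADP-ribose]; resulting slopes replotted against 1/[Appr1p]. KI derived from the secondary slope (KM/(Vmax·KI)) using known KM and Vmax for Appr1p. All fits by linear regression.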

[5] = molecular target: T1, Poa1p; test: Appr1p phosphatase assay, steady-state kinetics of Poa1p; format: biochemical
[6] = tested on: Hal2p; test: Appr1p phosphatase and pAp phosphatase assay, steady-state kinetics of Hal2p; format: biochemical, Saccharomyces cerevisiae; conditions: for Km / kcat: substrate of Hal2p, 30°C, pH 7.5
[7] = read-out: Inhibition in survey at 10 mM competitor (IC50), 10 mM competitor, 8 nM Poa1p, 26 nM Appr1p, 1 h, and 35 nM Poa1p, 5 μM Appr1p, 2 h
[8] = substrate of Poa1p, 30°C, pH 7.5, 21 nM Poa1p

| SMILES | IC50 [1, 7] | IC50 ([1]; 35 nM Poa1p, 5 μM Appr1p, 2 h) | Inhibition of Appr1p phosphatase activity of Hal2p (in words) [2] | also measured |
| --- | --- | --- | --- | --- |
| Nc1ncnc2c1ncn2[C@@H]1O[C@H](CO)[C@@H](O)[C@H]1OP(=O)(O)O [2′pA] | > 10 mM | – | – | – |
| Nc1ccn([C@@H]2O[C@H](CO)[C@@H](O)[C@H]2OP(=O)(O)O)c(=O)n1 [2′pC] | – | > 10 mM | – | – |
| Nc1nc2c(ncn2[C@@H]2O[C@H](CO)[C@@H](O)[C@H]2OP(=O)(O)O)c(=O)[nH]1 [2′pG] | > 10 mM | – | inhibited | – |
| Nc1ncnc2c1ncn2[C@@H]1O[C@H](CO)[C@@H](OP(=O)(O)O)[C@H]1O [3′pA] | – | > 10 mM | inhibited | – |
| Nc1ccn([C@@H]2O[C@H](CO)[C@@H](OP(=O)(O)O)[C@H]2O)c(=O)n1 [3′pC] | > 10 mM | – | – | – |
| Nc1nc2c(ncn2[C@@H]2O[C@H](CO)[C@@H](OP(=O)(O)O)[C@H]2O)c(=O)[nH]1 [3′pG] | > 10 mM | – | – | Inhibition of phosphatase activity remaining in poa1-Δ extract (in words) ([3]; poa1-Δ extract, data not shown): inhibited |
| Nc1ncnc2c1ncn2[C@@H]1O[C@H](COP(=O)(O)O)[C@@H](O)[C@H]1O [5′pA, AMP] | > 10 mM | – | – | – |
| Nc1ncnc2c1ncn2[C@@H]1O[C@H](COP(=O)(O)OP(=O)(O)OC[C@H]2OC(O)[C@H](O)[C@@H]2O)[C@@H](O)[C@H]1O (stereo partly drawn) [ADPR, ADP-ribose] | – | 0.03 mM | inhibited | Ki ([4]; 43 nM Poa1p, varied Appr1p and ADP-ribose (0–300 μM), Dixon plot): 0.017 mM; mode of inhibition ([4]; plots of inverse initial rates versus inhibitor concentration): classical competitive inhibition |
| Nc1ncnc2c1ncn2[C@@H]1O[C@H](COP(=O)(O)OP(=O)(O)O)[C@@H](O)[C@H]1O [ADP] | – | > 10 mM | – | – |
| Nc1ncnc2c1ncn2[C@@H]1O[C@H](COP(=O)(O)OP(=O)(O)OC[C@H]2O[C@@H](n3cnc4c(N)ncnc43)[C@H](O)[C@@H]2O)[C@@H](O)[C@H]1O [AppA] | – | 1 mM | – | – |
| Nc1ncnc2c1ncn2[C@@H]1O[C@H](COP(=O)(O)OP(=O)(O)OC[C@H]2O[C@H](OP(=O)(O)O)[C@H](O)[C@@H]2O)[C@@H](O)[C@H]1O [Appr1p, ADP-ribose-1″-phosphate] | – | – | – | preference of Poa1p for Appr1p relative to pAp ([5]; as measured by observed rates): at least 340 fold; kcat/KM difference in favor of Poa1p over Hal2p ([5]; substrate Appr1p): 14 fold; lower KM of Poa1p relative to Hal2p ([5]; substrate Appr1p): ~25 fold; Km [5, 8]: 2.8 µM; kcat [5, 8]: 0.0283 s⁻¹; Km [6]: 74 µM; kcat [6]: 0.0533 s⁻¹; extract amount by which Appr1p is 50% processed ([3]; hal2-Δ extract): 1.2 µg; extract amount by which Appr1p is 50% processed ([3]; poa1-Δ extract): 33 µg; extract amount by which Appr1p is 50% processed ([3]; poa1-Δ, hal2-Δ double mutant extract): 20 µg; extract amount by which Appr1p is 50% processed ([3]; wild-type extract): 1.8 µg |
| NC(=O)c1ccc[n+]([C@H]2O[C@@H](COP(=O)([O-])OP(=O)(O)OC[C@H]3O[C@@H](n4cnc5c(N)ncnc54)[C@H](OP(=O)(O)O)[C@@H]3O)[C@H](O)[C@@H]2O)c1 [NADP] | – | 2 mM | inhibited | – |
| NC(=O)c1ccc[n+]([C@@H]2O[C@H](COP(=O)([O-])OP(=O)(O)OC[C@H]3O[C@@H](n4cnc5c(N)ncnc54)[C@H](O)[C@@H]3O)[C@@H](O)[C@H]2O)c1 [NAD] | – | 1.5 mM | – | – |
| O=P(O)(O)OC[C@H]1OC(O)(CO)[C@@H](O)[C@@H]1O (stereo partly drawn) [fructose-6p] | > 10 mM | – | – | – |
| O=P(O)(O)O[C@H]1O[C@H](CO)[C@@H](O)[C@H](O)[C@H]1O [glucose-1p] | > 10 mM | – | – | – |
| O=C[C@H](O)COP(=O)(O)O [glyceraldehyde-3p] | > 10 mM | – | – | – |
| Nc1ncnc2c1ncn2[C@@H]1O[C@H](COP(=O)(O)O)[C@@H](OP(=O)(O)O)[C@H]1O [pAp] | > 10 mM | – | inhibited | Poa1p phosphatase activity on substrate (in words) ([5]; conditions where a turnover of 0.005 min^−1 (0.3% of the activity with Appr1p) should be easily observed): no detectable activity; preference of Hal2p for pAp relative to Appr1p ([6]; as measured by kcat/KM values): 10^4 fold; Km [6]: 0.1 µM; kcat [6]: 0.9 s⁻¹ |
| O=P(O)(O)O[C@H]1O[C@H](CO)[C@@H](O)[C@H]1O [ribose-1p] | > 10 mM | – | – | – |
| O=C[C@H](O)[C@H](O)[C@H](O)COP(=O)(O)O [ribose-5p, ribose 5-phosphate] | – | – | inhibited | IC50 [1]: > 10 mM |

Source: publication PMC548356 (Nucleic Acids Research, 2005)
